One test concerns Enterovirus C. In words: Antiviral activity against poliovirus in HeLa S3 cells assessed as reduction in viral titer. Format: functional, organism-based. In short, it runs like this: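 HeLa S3 cells pretreated with compound 1 h, then infected with 10⁶ PFU poliovirus (high MOI); after 15 min adsorption, fresh medium containing compound added and infection run a further 6 h. Cell-associated virus titered by plaque assay.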

Another test concerns HeLa. In words: Viability of human HeLa S3 cells. More on the design: concentration or dose not given beside the values. The class given is functional. In short, it runs like this: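 HeLa S3 cells exposed to compound for 7 h, then allowed to recover without compound for 24 h; viability recorded at four concentrations.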
The next test concerns Coxsackievirus B3. As to the kind of experiment: Antiviral activity against coxsackievirus B3 in HeLa S3 cells assessed as reduction in viral titer. Format: functional, organism-based. In short, it runs like this:
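HeLa S3 cells were pretreated with compound for 1 h, then infected with 10⁶ PFU CVB3 (high MOI). After 15 min of virus association, fresh medium containing compound was added and infection continued for 6 h. Cell-associated virus was titered by plaque assay. Cytotoxicity was checked separately after 7 h of treatment plus 24 h of recovery without compound.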

The test system of test [1] is Human immunodeficiency virus 1. As to the kind of experiment: Antiviral activity against HIV1. Format: functional, organism-based.
Another test deals with Human alphaherpesvirus 2. As to the kind of experiment: Antiviral activity against herpes simplex virus 2. Format: functional, organism-based.
For another test, the system named is Human alphaherpesvirus 1. As to the kind of experiment: Antiviral activity against herpes simplex virus 1. Format: functional, organism-based.
The target of the next test is Genome polyprotein (Human poliovirus 1 Mahoney, UniProt P03300). In words: Binding affinity to poliovirus RNA dependent RNA polymerase. More on the design: species or system Enterovirus C. In short, it runs like this:
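Purified poliovirus RdRP complexed with ³²P end-labeled symmetrical 10-mer RNA primer-template (S/S–G); nucleotide incorporation opposite G followed, products separated by denaturing PAGE; Kd and kpol derived from incorporation kinetics.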

Structures are written as SMILES. pKd: −log10 of the molar value. Active and inactive are the calls of the source. The calls are words filed in the database; no cut-off is given here.

Chain of Genome polyprotein (P03300 1749-2209 limits assumed): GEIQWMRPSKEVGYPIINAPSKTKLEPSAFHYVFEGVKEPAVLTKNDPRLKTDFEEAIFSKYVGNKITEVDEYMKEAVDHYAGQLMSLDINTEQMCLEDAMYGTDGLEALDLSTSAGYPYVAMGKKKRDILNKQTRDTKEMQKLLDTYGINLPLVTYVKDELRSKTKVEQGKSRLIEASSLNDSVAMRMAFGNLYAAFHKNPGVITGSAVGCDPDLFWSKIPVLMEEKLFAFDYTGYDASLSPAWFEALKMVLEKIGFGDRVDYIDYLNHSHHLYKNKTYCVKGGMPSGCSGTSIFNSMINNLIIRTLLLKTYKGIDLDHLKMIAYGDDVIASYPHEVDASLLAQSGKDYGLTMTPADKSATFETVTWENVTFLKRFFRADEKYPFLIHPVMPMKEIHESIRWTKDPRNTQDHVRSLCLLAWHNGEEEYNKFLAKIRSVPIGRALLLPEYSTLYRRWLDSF

On to `Nc1nc(=O)n([C@H]2C[C@H](O)[C@@H](CO)O2)cc1O`, for which the outcome in the test on Enterovirus C and in the test with Coxsackievirus B3 was inactive. In the test on HeLa, this compound had an Activity of 82%.
Regarding `Nc1nc(=O)n([C@@H]2O[C@H](CO)[C@@H](O)[C@H]2O)cc1O`, in the test with HeLa, the Activity is recorded as 36%.
Take `NC(=O)c1ncn([C@@H]2O[C@H](CO)[C@@H](O)[C@H]2O)n1` [RIBAVIRIN]: the Activity entry in the test with Enterovirus C is “Dose-dependent effect”; in the test with HeLa, 70%; with Coxsackievirus B3, “Dose-dependent effect”.
With `Nc1nc(=O)n([C@@H]2O[C@H](CO)[C@@H](O)[C@H]2O)cc1[N+](=O)[O-]`, the outcome in the test with Enterovirus C and in the test with Coxsackievirus B3 was Active. The Activity in the test with HeLa came to 80%.
Take `Nc1nc(=O)n([C@H]2C[C@H](O)[C@@H](CO)O2)cc1[N+](=O)[O-]`: the result (in test [1]; in the test on Human alphaherpesvirus 2; in the test with Human alphaherpesvirus 1) was Active.
With `Nc1nc(=O)n([C@@H]2O[C@H](CO)[C@@H](O)[C@H]2O)cc1Br`, the Activity in the test with HeLa came to 63%.
As to `Nc1nc(=O)n([C@H]2C[C@H](O)[C@@H](CO)O2)cc1Br`, the outcome in the test with Enterovirus C and in the test on Coxsackievirus B3 was inactive. The compound further yielded an Activity in the test with HeLa of 93%.
Usually pKd stands for the negative decadic logarithm of the Kd, by convention in mol/L. The compound `Nc1nc(=O)n([C@@H]2O[C@H](CO[P@@](=O)(O)O[P@](=O)(O)OP(=O)(O)O)[C@@H](O)[C@H]2O)cc1[N+](=O)[O-]` showed a pKd at Genome polyprotein of 5.97.
On to `Nc1cn([C@@H]2O[C@H](CO)[C@@H](O)[C@H]2O)c(=O)nc1N`, for which the outcome in the test on Enterovirus C and with Coxsackievirus B3 was Active. Also, the Activity in the test with HeLa was determined as 62%.

The record behind these values is ChEMBL document CHEMBL1137395, “Synthesis and antiviral activity of 5-substituted cytidine analogues: identification of a potent inhibitor of viral RNA-dependent RNA polymerases” (J Med Chem, 2006).
